ChEMBL document CHEMBL3997796 (J Med Chem, 2017)
Activity calls are given as the source filed them. The rule behind the calls is not given here.

Key:
[1] = target: T1, Lysophosphatidic acid receptor 1 (Homo sapiens, UniProt Q92633); assay: Agonist activity at LPA1 receptor (unknown origin) expressed in rat RH7777 cells assessed as increase in intracellular calcium level measured every 3.42 secs for 70 secs by Fura-2-AM dye based fluorescence assay; format: functional, cell-based
[2] = target: Lysophosphatidic acid receptor 2 (Homo sapiens) (UniProt Q9HBW0); assay: Antagonist activity at LPA2 receptor (unknown origin) expressed in MEF cells assessed as inhibition of LPA-induced intracellular calcium level up to 100 uM measured every 3.42 secs for 70 secs by Fura-2-AM dye based fluorescence assay; format: functional, cell-based
Sequence of Lysophosphatidic acid receptor 2 (Homo sapiens) (Q9HBW0 whole entry): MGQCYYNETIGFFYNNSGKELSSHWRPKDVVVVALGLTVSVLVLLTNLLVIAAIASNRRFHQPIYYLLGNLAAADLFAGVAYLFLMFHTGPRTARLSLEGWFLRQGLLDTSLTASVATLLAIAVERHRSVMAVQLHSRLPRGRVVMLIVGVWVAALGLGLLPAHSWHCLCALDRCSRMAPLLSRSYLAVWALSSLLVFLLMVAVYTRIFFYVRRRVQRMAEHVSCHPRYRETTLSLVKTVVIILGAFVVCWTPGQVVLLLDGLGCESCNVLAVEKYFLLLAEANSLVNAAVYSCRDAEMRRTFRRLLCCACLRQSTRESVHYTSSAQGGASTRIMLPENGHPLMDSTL

[3] = target: T2, Lysophosphatidic acid receptor 3 (Homo sapiens) (UniProt Q9UBY5); assay: Antagonist activity at LPA3 receptor (unknown origin) expressed in rat RH7777 cells assessed as inhibition of LPA-induced intracellular calcium level up to 100 uM measured every 3.42 secs for 70 secs by Fura-2-AM dye based fluorescence assay; format: functional, cell-based
T2 sequence (whole entry): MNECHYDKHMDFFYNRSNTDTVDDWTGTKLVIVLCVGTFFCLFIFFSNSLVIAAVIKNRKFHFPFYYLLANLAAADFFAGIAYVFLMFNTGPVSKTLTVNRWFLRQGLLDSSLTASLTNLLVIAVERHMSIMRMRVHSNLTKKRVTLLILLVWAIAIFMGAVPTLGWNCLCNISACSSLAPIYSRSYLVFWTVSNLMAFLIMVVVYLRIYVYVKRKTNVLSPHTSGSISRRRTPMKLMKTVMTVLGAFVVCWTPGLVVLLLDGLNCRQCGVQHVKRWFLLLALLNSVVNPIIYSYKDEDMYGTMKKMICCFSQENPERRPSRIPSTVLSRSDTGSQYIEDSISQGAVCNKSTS

[4] = target: T3, Glycerophosphocholine cholinephosphodiesterase ENPP6 (Homo sapiens) (UniProt Q6UWR7); assay: Inhibition of ENPP6 (unknown origin) using pNPPC as substrate measured every 2 mins for 1 hr by […]
T3 sequence (whole entry): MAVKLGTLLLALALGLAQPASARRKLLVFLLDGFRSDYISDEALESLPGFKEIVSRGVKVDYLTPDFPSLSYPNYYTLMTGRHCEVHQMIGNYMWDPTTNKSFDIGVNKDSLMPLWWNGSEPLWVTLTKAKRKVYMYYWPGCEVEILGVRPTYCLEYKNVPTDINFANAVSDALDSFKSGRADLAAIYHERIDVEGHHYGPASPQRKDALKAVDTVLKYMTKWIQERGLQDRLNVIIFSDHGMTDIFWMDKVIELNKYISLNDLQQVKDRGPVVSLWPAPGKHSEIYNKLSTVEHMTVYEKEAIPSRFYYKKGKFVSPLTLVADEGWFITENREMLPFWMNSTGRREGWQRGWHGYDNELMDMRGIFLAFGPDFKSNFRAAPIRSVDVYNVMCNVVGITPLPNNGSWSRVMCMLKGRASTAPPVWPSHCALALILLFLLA
In short: (§1)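 10 nM ENPP6 or ENPP7, 10 μM pNPPC, compound 0–10 μM, triplicate; ENPP6 buffer 100 mM Tris, 500 mM NaCl, 0.05% Triton pH 9.0; ENPP7 buffer 50 mM Tris, 150 mM NaCl, 10 mM taurocholate pH 8.5; 405 nm absorbance every 2 min for 1 h.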

[5] = target: Lysophosphatidic acid receptor 4 (Homo sapiens) (UniProt Q99677); assay: Antagonist activity at LPA4 receptor (unknown origin) expressed in CHO cells assessed as inhibition of LPA-induced intracellular calcium level up to 100 uM measured every 3.42 secs for 70 secs by Fura-2-AM dye based fluorescence assay; format: functional, cell-based
Sequence of Lysophosphatidic acid receptor 4 (Homo sapiens) (Q99677 whole entry): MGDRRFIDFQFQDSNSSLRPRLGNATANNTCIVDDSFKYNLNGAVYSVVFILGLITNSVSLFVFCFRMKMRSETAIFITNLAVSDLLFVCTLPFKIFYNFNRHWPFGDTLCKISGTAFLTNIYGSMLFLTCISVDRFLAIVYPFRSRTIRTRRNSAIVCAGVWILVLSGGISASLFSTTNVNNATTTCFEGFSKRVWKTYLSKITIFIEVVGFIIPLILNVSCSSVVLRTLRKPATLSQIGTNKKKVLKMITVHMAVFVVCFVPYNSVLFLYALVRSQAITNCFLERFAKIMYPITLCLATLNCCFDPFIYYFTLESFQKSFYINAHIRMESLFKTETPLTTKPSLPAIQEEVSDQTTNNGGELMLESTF

[6] = Stability in mouse 4T1 cells assessed as parent compound remaining at 10 uM after 16 hrs by LC-MS/MS method; format: ADME, cell-based; conditions: read-out: Stability
In short: (§2)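 4T1 cells (1 × 10^4/well) attached overnight, then 10 μM compound in DMEM with 1% charcoal-stripped FBS (0.1% DMSO final); quadruplicate samples at 0, 16, 40 h, centrifuged, diethyl ether extracted twice, LC-MS/MS peak areas normalized to 0 h.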

[7] = target: T1, Lysophosphatidic acid receptor 1; assay: Antagonist activity at LPA1 receptor (unknown origin) expressed in rat RH7777 cells assessed as inhibition of LPA-induced intracellular calcium level measured every 3.42 secs for 70 secs by Fura-2-AM dye based fluorescence assay; format: functional, cell-based
[8] = target: T4, Ectonucleotide pyrophosphatase/phosphodiesterase family member 7 (Homo sapiens) (UniProt Q6UWV6); assay: Inhibition of ENPP7 (unknown origin) using pNPPC as substrate measured every 2 mins for 1 hr by […]; in short: as §1
T4 sequence (whole entry): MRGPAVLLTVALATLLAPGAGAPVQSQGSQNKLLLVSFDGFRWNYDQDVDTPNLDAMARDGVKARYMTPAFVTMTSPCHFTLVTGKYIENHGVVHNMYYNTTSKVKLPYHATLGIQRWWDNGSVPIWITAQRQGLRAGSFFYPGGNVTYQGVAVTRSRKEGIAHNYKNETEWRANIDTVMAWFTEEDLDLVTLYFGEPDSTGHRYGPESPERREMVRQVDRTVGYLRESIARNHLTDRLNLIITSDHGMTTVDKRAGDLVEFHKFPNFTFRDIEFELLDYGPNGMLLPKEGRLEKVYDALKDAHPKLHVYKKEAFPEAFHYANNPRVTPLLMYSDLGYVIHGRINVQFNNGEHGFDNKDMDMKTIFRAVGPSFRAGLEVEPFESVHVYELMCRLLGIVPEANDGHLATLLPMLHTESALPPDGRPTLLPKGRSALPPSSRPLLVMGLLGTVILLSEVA

[9] = Stability in mouse 4T1 cells assessed as parent compound remaining at 10 uM after 40 hrs by LC-MS/MS method; format: ADME, cell-based; conditions: read-out: Stability; in short: as §2
[10] = target: T5, Autotaxin (Homo sapiens, UniProt Q13822); assay: Inhibition of recombinant human C-terminal FLAg-tagged ATX nucleotide pyrophosphate phosphatase activity expressed in baculovirus infected sf9 cells using pNP-TMP as substrate measured every 2 mins for 1 hr by fluorescence assay
[11] = target: T5, Autotaxin; assay: Inhibition of ATX (unknown origin) expressed in human A2058 cells assessed as inhibition of LPC-induced cell invasion at 10 uM after 20 hrs by calcein-AM dye based matrigel-mediated Boyden chamber assay
[12] = system: 4T1; assay: Growth inhibition of mouse 4T1 cells at 10 uM after 48 hrs by CellTiter blue assay; format: cell-based; conditions: 4t1, 48 h
[13] = target: T5, Autotaxin; assay: Competitive inhibition of recombinant human C-terminal FLAg-tagged ATX expressed in baculovirus infected sf9 cells using varying levels of FRET based FS-3 substrate at 0.5 to 2 times IC50 measured every 2 mins for 1 hr by Michaelis-Menten plot analysis
[14] = target: Lysophosphatidic acid receptor 5 (Homo sapiens) (UniProt Q9H1C0); assay: Antagonist activity at FLAG-tagged LPA5 receptor (unknown origin) expressed in rat B103 cells assessed as inhibition of LPA-induced intracellular calcium level up to 100 uM measured every 3.42 secs for 70 secs by Fura-2-AM dye based fluorescence assay; format: functional, cell-based
Sequence of Lysophosphatidic acid receptor 5 (Homo sapiens) (Q9H1C0 whole entry): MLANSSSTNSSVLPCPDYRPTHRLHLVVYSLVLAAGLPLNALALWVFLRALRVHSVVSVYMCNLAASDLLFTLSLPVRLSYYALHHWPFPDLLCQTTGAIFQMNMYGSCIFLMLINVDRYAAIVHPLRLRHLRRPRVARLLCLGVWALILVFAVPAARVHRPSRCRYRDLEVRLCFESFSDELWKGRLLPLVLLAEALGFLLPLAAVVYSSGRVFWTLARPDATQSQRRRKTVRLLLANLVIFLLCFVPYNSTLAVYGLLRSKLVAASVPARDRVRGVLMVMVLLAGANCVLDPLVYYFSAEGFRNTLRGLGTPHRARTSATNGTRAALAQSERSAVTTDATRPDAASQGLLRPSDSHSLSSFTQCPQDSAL

[15] = system: B16-F10; assay: Antitumor activity against mouse B16F10 cells implanted in C57BL/6 mouse assessed as reduction in metastatic tumor nodules on lungs at 1 mg/kg, ip administered daily up to 10 days measured on day 21; format: functional, organism-based
In short: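 C57BL/6 mice, 8–12 weeks, given 1 × 10^5 B16F10 cells by tail vein; 1 mg/kg i.p. daily from day 0 (before inoculation) to day 10, vehicle PBS with 1% DMSO and 50 μM charcoal-stripped mouse serum albumin; sacrifice day 21, lung nodules counted; one-way ANOVA with Bonferroni.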

[16] = target: T5, Autotaxin; assay: Inhibition of ATX (unknown origin) expressed in human A2058 cells assessed as inhibition of LPC-induced cell invasion after 20 hrs by calcein-AM dye based matrigel-mediated Boyden chamber assay
[17] = target: T5, Autotaxin; assay: Inhibition of ATX (unknown origin)
[18] = target: Autotaxin (Mus musculus) (UniProt Q9R1E6); assay: Inhibition of ATX in paclitaxel-resistant mouse 4T1 cells assessed as potentiation of paclitaxel-induced antiproliferative activity by measuring reduction in cell viability at 5 uM measured after 3 days by CellTiter blue assay
In short: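 Paclitaxel-resistant 4T1-TaxR (stepwise PT 40, 100, 200 nM) grown as mammospheres, 3.5 × 10^3 cells/well in serum-free RPMI with N-2, 20 ng/mL FGF and EGF, 4 days; spheres treated 3 days with 100 nM PT with or without inhibitor at 5 μM; CellTiter Blue; quadruplicate, three experiments.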

[19] = system: 4T1; assay: Growth inhibition of mouse 4T1 cells at 3 uM after 48 hrs by CellTiter blue assay; format: cell-based; conditions: 4t1, 48 h
[20] = system: 4T1; assay: Growth inhibition of mouse 4T1 cells up to 10 uM after 48 hrs by CellTiter blue assay; format: cell-based; conditions: 4t1, 48 h
[21] = target: Lysophosphatidic acid receptor 5 (Homo sapiens) (UniProt Q9H1C0); assay: Agonist activity at FLAG-tagged LPA5 receptor (unknown origin) expressed in rat B103 cells assessed as increase in intracellular calcium level up to 10 uM measured every 3.42 secs for 70 secs by Fura-2-AM dye based fluorescence assay; format: functional, cell-based
[22] = target: Lysophosphatidic acid receptor 4 (Homo sapiens) (UniProt Q99677); assay: Agonist activity at LPA4 receptor (unknown origin) expressed in CHO cells assessed as increase in intracellular calcium level up to 10 uM measured every 3.42 secs for 70 secs by Fura-2-AM dye based fluorescence assay; format: functional, cell-based
[23] = target: T1, Lysophosphatidic acid receptor 1; assay: Antagonist activity at LPA1 receptor (unknown origin) expressed in rat RH7777 cells assessed as inhibition of LPA-induced intracellular calcium level up to 100 uM measured every 3.42 secs for 70 secs by Fura-2-AM dye based fluorescence assay relative to LPA; format: functional, cell-based
[24] = target: Lysophosphatidic acid receptor 2 (Homo sapiens) (UniProt Q9HBW0); assay: Agonist activity at LPA2 receptor (unknown origin) expressed in MEF cells assessed as increase in intracellular calcium level up to 10 uM measured every 3.42 secs for 70 secs by Fura-2-AM dye based fluorescence assay; format: functional, cell-based
[25] = target: T2, Lysophosphatidic acid receptor 3 (Homo sapiens); assay: Agonist activity at LPA3 receptor (unknown origin) expressed in rat RH7777 cells assessed as increase in intracellular calcium level up to 10 uM measured every 3.42 secs for 70 secs by Fura-2-AM dye based fluorescence assay; format: functional, cell-based
[26] = target: T1, Lysophosphatidic acid receptor 1; assay: Agonist activity at LPA1 receptor (unknown origin) expressed in rat RH7777 cells assessed as increase in intracellular calcium level up to 10 uM measured every 3.42 secs for 70 secs by Fura-2-AM dye based fluorescence assay; format: functional, cell-based

T1 sequence (Q92633 whole entry): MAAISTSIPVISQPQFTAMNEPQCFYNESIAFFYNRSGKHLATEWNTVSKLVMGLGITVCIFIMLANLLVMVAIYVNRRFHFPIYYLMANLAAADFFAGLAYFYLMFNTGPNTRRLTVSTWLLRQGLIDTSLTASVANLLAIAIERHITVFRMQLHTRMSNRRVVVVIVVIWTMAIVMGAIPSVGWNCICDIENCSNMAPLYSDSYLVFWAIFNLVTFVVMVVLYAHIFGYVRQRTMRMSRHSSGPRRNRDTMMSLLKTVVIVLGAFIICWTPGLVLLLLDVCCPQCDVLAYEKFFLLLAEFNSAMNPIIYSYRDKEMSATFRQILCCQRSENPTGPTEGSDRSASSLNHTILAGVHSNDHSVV

Row | Compound | inhibition [2] | inhibition [3] | inhibition [4] | inhibition [5] | remaining at 16 h, 10 µM [6] | inhibition [8] | remaining at 40 h, 10 µM [9] | inhibition [10] | inhibition [11] | inhibition [13] | inhibition [14] | inhibition [16] | Activity [21] | Activity [22] | Emax [23] | IC50 ([7]; read-out: IC50) | Activity [24] | Activity [25] | Activity [26] | Activity [20] | further results
1 | CCCCCCCC/C=C\CCCCCCCC(=O)OCC(O)COP(=O)(O)O (configuration not stated) |  |  |  |  |  |  |  |  |  |  |  |  |  |  |  |  |  |  |  |  | EC50 [1]: 0.08 µM
2 | O=S(=O)(c1cc(C(=S)Nc2cc(F)c(F)c(F)c2)c(Cl)cc1Cl)N1CCOCC1 | inactive | inactive | inactive | inactive | 93.2% | inactive | 102% | inactive | Active | Active | inactive | Dose-dependent effect |  |  |  |  |  |  |  |  | IC50 [7]: Not Active; Activity [12]: Toxic; Activity [15]: Active
3 | O=C(Nc1cc(F)c(F)c(F)c1)c1cc(S(=O)(=O)N2CCOCC2)c(Cl)cc1Cl | inactive | inactive | inactive | inactive |  | inactive |  | inactive | Active | Active | inactive | Dose-dependent effect | inactive | inactive | 46.1% | 14 to 14.5 µM | inactive | inactive | inactive | Non-Toxic | inhibition [18]: 25 to 30%; Activity [15]: Active
4 | O=C(Nc1cc(F)c(Cl)c(F)c1)c1cc(S(=O)(=O)N2CCOCC2)c(Cl)cc1Cl | inactive | inactive | inactive | inactive | 101% | inactive | 108% | inactive | Active | Active | inactive | Dose-dependent effect | inactive | inactive | 51% | 6 to 6.12 µM | inactive | inactive | inactive | Non-Toxic | 

Further lines, with some results ahead:

Row | inhibition [2] | inhibition [3] | inhibition [4] | inhibition [5] | remaining at 16 h, 10 µM [6] | inhibition [8] | remaining at 40 h, 10 µM [9] | inhibition [10] | inhibition [11] | inhibition [13] | inhibition [14] | inhibition [16] | Activity [21] | Activity [22] | Emax [23] | IC50 ([7]; read-out: IC50) | Activity [24] | Activity [25] | Activity [26] | Compound | Activity [20] | further results
5 |  |  | inactive |  | 79.7% | inactive | 79.5% | inactive |  | Active |  |  |  |  |  |  |  |  |  | O=C(Nc1cccc(F)c1)c1cc(S(=O)(=O)N2CCOCC2)c(Cl)cc1Cl |  | IC50 [17]: 0.116 µM
6 |  |  |  |  |  |  |  |  | Active |  |  |  |  |  |  |  |  |  |  | CCCCCCCCCCCCCCCc1ccc(CP(=O)(O)O)cc1 | Non-Toxic | inhibition [18]: 25 to 30%; Activity [19]: Toxic
7 | inactive | inactive | inactive | inactive |  | inactive |  | inactive |  | Active | inactive |  | inactive | inactive | 50% | 18 to 18.4 µM | inactive | inactive | inactive | O=C(Nc1cc(Cl)c(F)c(Cl)c1)c1cc(S(=O)(=O)N2CCOCC2)c(Cl)cc1Cl |  | 
